Test results taken from ChEMBL document CHEMBL4513216, “Probing the Open Global Health Chemical Diversity Library for Multistage-Active Starting Points for Next-Generation Antimalarials” (ACS Infect Dis, 2020).

Test: Toxicity liver stage against HepG2, at 10uM
Assay type: cell-based
Design: test concentration 10 uM, cell line HepG2-A16-CD81EGFP
Settings: human, HepG2-A16-CD81EGFP cells; read-out: INHIBITION
Outline: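 Uninfected HepG2-A16-CD81EGFP cells, 3 × 10^3 per well, 1536-well, plated on prespotted compound at 10 μM final, parasite-free screening media added to match infected plates; puromycin 10 μM positive, DMSO 0.5% negative; run in parallel with 48 h PbLuc assay at 37 °C, 5% CO2; viability by CellTiter-Glo luminescence, normalized to controls.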

Compound | cytotoxicity at 10 µM [%]
CCc1ccc(CN(C)Cc2nc(COc3ccccc3)no2)nc1 | 6.58
COc1c[nH]c(C(=O)Nc2nc(C(C)(C)C)cs2)cc1=O | -49.6
O=C(C1CCOC1)N1CCN(Cc2cccnc2)c2ncccc2C1 (configuration not stated) | 3.07
CCn1nc(C)c2nnn(CC(=O)Nc3ccc(C)cc3)c(=O)c21 | 8.49
NCCC(=O)NCC1(O)CCCN(c2ccnc3cccnc23)C1 (configuration not stated) | 0.72
COCCC(=O)N1C[C@@H](c2ccccc2F)[C@@]2(CCCC(=O)N2)C1 | 0.55
CNC(=O)c1cn[nH]c1C1(C)CCCN(CC2(O)CCCCC2)C1 (configuration not stated) | -26
CCn1ncc(CN2CCc3nc(-c4cccnc4)nc(O)c3C2)c1C | -23.7
COc1cnc(C2(O)CCN(C(=O)c3ccco3)CC2)c(OC)n1 | -7.02
CCn1cc(CN2CCc3nc(N4CCOCC4)nc(O)c3CC2)cn1 | -5.59
Cc1cc(C(=O)NCc2cccs2)c2c(C3CCCN3)noc2n1 (configuration not stated) | 6.36
Cc1csc(N2CCCN(C(=O)c3cccs3)CC2)n1 | -8.08
CN(C)CC(C)(O)CNC(=O)Nc1sc2ccccc2c1Cl (configuration not stated) | 11.5
COC(=O)C(NC(=O)c1ccc(N(C)C)nc1)c1ccccc1 (configuration not stated) | 4.15
CCOCCCC(=O)N1CCCC1c1nc(-c2ccccc2F)c[nH]1 (configuration not stated) | 12.5
COc1ccccc1CC(C)CC(=O)O (configuration not stated) | 12.9
CCNC(=O)c1ccc(NC(=O)N(C)Cc2cc(C)on2)c(C)c1 | 6.2
CC(C)NC(=O)c1ccc(NC(=O)NC(C)c2ccccn2)cc1 (configuration not stated) | 9.44
COc1cccc2c1CCC2NC(=O)NCc1csc(N(C)C)n1 (configuration not stated) | -1.37
Cc1ccnc(NS(=O)(=O)c2cc(C(N)=O)n(C)c2)c1 | 0.814
O=C(Cc1ccc(F)cc1)NS(=O)(=O)c1ccc(F)c(F)c1 | -9.07
Cc1nc(CSCCC(=O)NCC(=O)NC(C)C)cs1 | -2.03
CCCc1noc(CCC(=O)N2CCCC(n3ccnc3C)C2)n1 (configuration not stated) | -4.39

Compound | cytotoxicity at 10 µM [%]
CCOCCC(=O)N1CCN(CC(C)O)CC1 (configuration not stated) | 6.7
Cc1nn(C)c(N(C)C)c1CNCc1ccc(N(C)C)nc1 | -1.24
Cc1ccc(CNC(=O)NC2CCN(CC(F)F)CC2)cc1 | -6.25
Cc1cc(NC(=O)c2ccc(F)cc2F)n(C)n1 | -2.18
Cc1cc(CNC(=O)Nc2cccc(COCCOC(C)C)c2)no1 | 11
O=C(CN1CCCC1CCCO)NCc1ccccn1 (configuration not stated) | -5.6
NC(=O)c1ccc(CN2CCC(N3CCCC3)CC2)cc1 | -2.3
CC(C)(C)n1cc(NCc2cscn2)cn1 | -6.08
Cc1ccc2cc(C(=O)N3CCCCC3c3nc[nH]n3)ccc2n1 (configuration not stated) | -5.92
O=S(=O)(CCO)Cc1ccc(OC(F)F)cc1 | -2.88
CCC(Nc1cccc(Oc2ccc(C#N)cc2)c1)C(N)=O (configuration not stated) | 38
CCn1nc(C)c(S(=O)(=O)Nc2ccccc2C(=O)OC)c1C | -0.678
Cn1cc(Br)cc1C(=O)NCC(C)(O)c1ccsc1 (configuration not stated) | -49
N#Cc1c[nH]c(C(=O)N(Cc2ccc(O)cc2)CC2CC2)c1 | 11.5
Cc1ccc(C(NCC(=O)N2CCNC(=O)C2)c2ccccc2)cc1 (configuration not stated) | 2.1
CCS(=O)(=O)NCCN(CCO)C1CCc2ccccc21 (configuration not stated) | 14.4
CC1CN(C)c2ccccc2N(C(=O)c2c[nH]c(C(C)C)n2)C1 (configuration not stated) | 3.61
Cc1ccc(C(CNCc2cccc3c2OCO3)N2CCOCC2)o1 (configuration not stated) | -38.9
CCN1C(=O)C2(CCCCC2)NC1c1cc(C#N)n(C)c1C (configuration not stated) | 4.59
c1csc(CCN2CCCC2c2noc(C3CC3)n2)c1 (configuration not stated) | 9.15
OCCOc1nc(-c2ccccc2Cl)no1 | -10.5
Cc1c(C(=O)NCC2CCCO2)nnn1-c1cccc2c1CCN(C)C2 (configuration not stated) | 1.96
O=C(C1CC=CC1)N1CCCn2nnc(CNc3ncccn3)c2C1 | 6.97

Compound | cytotoxicity at 10 µM [%]
CCO[C@H]1CC[C@H]2[C@H]1OCCN2C(=O)CC1=CCCCC1 | 1.75
O=c1ccc2c(n1CCN1CCCC1)CCN(c1ncccn1)CC2 | 8.33
CC(C)CN1C[C@@H]2CN(C(=O)c3cccn3C)C[C@@H]2C1=O | -111
CCOC1COC2(CCN(S(=O)(=O)c3cccc(F)c3)CC2)C1 (configuration not stated) | 5.15
CC(C)(CO)Nc1cc(-c2ccccc2)ncn1 | -7.8
Cc1nc2cc(OCc3nc(C(=O)NC(CO)CO)co3)ccc2s1 | 4.01
O=c1n(CC2CC2)nc(C2CCNCC2)n1Cc1ccccc1 | -4.8
COc1ccccc1CN1C(=O)O[C@@H]2CN(c3ccccn3)C[C@@H]21 | 5.97
COCC(C)N(Cc1ccccc1OC)C(=O)c1cc(C)[nH]c(=O)c1 (configuration not stated) | -3.73
Cc1ccc(N2CCC(c3nccn3Cc3cscn3)CC2)nn1 | -12.8
O=C1CC2(CCCC2)CC(=O)N1Cc1ncccn1 | 1.27
CC(C)c1noc(C(C)Nc2nccc(CCC(F)(F)F)n2)n1 (configuration not stated) | 2.08
CN(C)c1cnn(Cc2nc3ccccc3n2C)c(=O)c1 | 10.9
CN(C(=O)CN1CCCC1=O)C1CCCN(C2Cc3ccccc3C2)C1 (configuration not stated) | 0.024
O=C(O)C(c1ccc2c(c1)OCO2)N1CCCCCC1 (configuration not stated) | -0.293
O=C(O)c1ccc(N2CCC(Oc3ccc(Cl)cc3)CC2)nc1 | -55.6
CCC(=O)N1CCC(Oc2ccc(C(=O)NCCN(C)C)cc2Cl)CC1 | 4.12
COCCN(C/C=C/c1ccccc1)Cc1[nH]cnc1C | 10.3
CN(C)C(C(=O)N1CCCC1)c1ccccc1F (configuration not stated) | 7.35
CC(C)CN1CCCn2nc(CNC(=O)c3cccnc3O)cc2C1 | -14.4
CNc1cncc(C2CCCN2C(=O)c2ccc3oc(=O)n(C)c3c2)n1 (configuration not stated) | -1.57
COC(=O)C(NC(=O)C1CC1)c1cc(F)ccc1F (configuration not stated) | -4.64
COc1ccccc1CC(=O)N1CCC(NCc2ccc(C)o2)CC1 | -5.28

Compound | cytotoxicity at 10 µM [%]
CCCc1nc(C(C)(C)NC(=O)C2CC(=O)N(CC)C2)no1 (configuration not stated) | 3.51
CCOCC(O)CN1CCN(C(=O)c2ccc3c(c2)COC3)CC1 (configuration not stated) | -0.0716
COC(=O)CN1CCCN(C(=O)CCOc2cccc(C)c2C)CC1 | -1.73
Cc1cc(C)n(CC2CN(c3cnc4ccccc4n3)CCO2)n1 (configuration not stated) | -2.42
CCc1nc(CN(C(C)=O)C2CCN(CCc3ccccn3)C2)no1 (configuration not stated) | -11.6
CCN1CCN(c2ccc(CNC(=O)c3ccccc3F)cn2)CC1 | -16.4
COc1ccc(Cl)cc1C(=O)NC(CC(=O)O)c1cccs1 (configuration not stated) | -6.16
Cc1ccc(C(=O)NCc2ccc(N3CCCC(C(N)=O)C3)cc2)o1 (configuration not stated) | 0.742
COc1ncccc1CNC(=O)Nc1cc(C)nn1C | -5.13
CCN1CCC(CNC(=O)C2(c3ccc(F)cc3)CC2)C1 (configuration not stated) | -23
Cc1cnn(CC2CN(Cc3nccn3CC(F)(F)F)CCO2)c1 (configuration not stated) | -11.7
CCCc1n[nH]c(C2CN(CCC(F)(F)F)CCO2)n1 (configuration not stated) | -13.9
CCn1cnnc1CNC(=O)c1cc(F)ccc1OC | -14.3
CC(C)NC(=O)Nc1ccc(CNCc2ccc(OC(F)F)cc2)cc1 | -3.95
NS(=O)(=O)c1cc(C(=O)N2CCCC(n3ccnc3)C2)cs1 (configuration not stated) | -11.3
Cc1cnn(CC2CN(Cc3nc4ccccc4c(=O)[nH]3)CCO2)c1 (configuration not stated) | -7.62
O=C(NCCNc1ccc(C(F)(F)F)cn1)c1ccc(Cl)cc1F | -1.99
CC(C)c1nnc2n1CCN(C(=O)c1ccc(OCC3CC3)cc1)C2 | -6.14
O=C(Cc1cccc(F)c1)NCCNCc1ccco1 | -6.08
Cc1cc(C2CCCN(C(=O)CN3CCN(C)CC3)C2)n[nH]1 (configuration not stated) | -4.18
COc1ncccc1CNC(=O)NC1CCOc2ccccc21 (configuration not stated) | -7
COc1ccc(CNCc2ccnc(N3CCOCC3)c2)c(OC)c1 | -8.92
Cc1ccc2oc(C(=O)N3CCC(C(=O)N4CCCC4)CC3)cc2n1 | -1.35

Compound | cytotoxicity at 10 µM [%]
CC(C)c1ccc(OCCC(=O)N2CCC(CC(N)=O)CC2)cc1 | -14
CNS(=O)(=O)c1ccc(C(=O)N2CCCC(n3cccn3)C2)cc1 (configuration not stated) | -7.95
CCC(CC)C(CNC(=O)Nc1cc(C)nn1C)N1CCOCC1 (configuration not stated) | 1.74
CN(Cc1cnn(C)c1)C(=O)NC1CCN(Cc2ccccn2)CC1 | -2.35
CN(Cc1ccc2c(c1)OCCO2)C(=O)Cn1ccccc1=O | 1.2
Cc1nc(CN2CCCN(C(=O)C(C)OCC3CC3)CC2)cs1 (configuration not stated) | -3.87
O=C1NCCN1C1CCN(CCc2cccs2)CC1 | -1.32
O=C(NCCC(=O)N1CCCCCC1)c1c(O)cc(F)cc1F | -1.8
O=C(Cc1ccsc1)N1CCN(CC2CC2)c2ncccc2C1 | -101
CN1CC(=O)N(c2ccccc2)CC12CCN(C(=O)c1cnccn1)C2 (configuration not stated) | 9.91
CCc1c(C)[nH]c(C(C)(N)CC)nc1=O (configuration not stated) | -4.04
CC(C)N(C)Cc1nnc2n1CCCN(c1ncccn1)C2 | 3.24
CCOCCN1C[C@H](C(=O)Nc2cccnc2)[C@@H]2CCO[C@@H]2C1 | -101
CC[C@@H]1N(Cc2ccc(C)o2)CCC[C@]12CCC(=O)N2CCOC | 10.5
Cc1noc(C)c1CN1CCO[C@H]2CN(C(=O)C3CCOCC3)C[C@H]21 | 0.845
Cn1ccnc1C(=O)N[C@@H]1CN(Cc2ccoc2)[C@@H]2CCCO[C@@H]21 | -99.9
c1cncc(CNc2ccc3nc(C4CCNCC4)nn3c2)c1 | -108
O=C1OCCN1CC(=O)N1C[C@@H]2CC[C@H]1CN(C(=O)c1cccnc1)C2 | 11.6
NCC1CCC(C(NC(=O)C2CC2)c2ccccn2)CC1 (configuration not stated) | -12.6
CCc1oc(C(=O)N2CC[C@@H]3CC[C@H](C2)N3)cc1CN(CC)CC | 4.83
